Converted amounts (≈) assume the structure as drawn.
Columns and labels:
Type in all cases: functional
Haemophilus influenzae [1] = experiment: Antimicrobial activity against Beta-lactamase-negative, ampicillin-resistant Haemophilus influenzae with Asp350Asn, Met377Ile, Asn526Lys substitutions in penicillin-binding protein 3 by broth microdilution method
Method in brief: (§1)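 Broth microdilution MIC in freshly prepared Haemophilus test medium per 2008 CLSI guidelines; H. influenzae ATCC 49247 and ATCC 49766 as control strains. Isolates from outpatient nasal aspirates (no prior antibiotics), cultured on blood agar with S. aureus streak and chocolate agar. PBP3 substitutions deduced from ftsI sequencing against the Rd strain; β-lactamase genes (TEM-1, ROB-1) detected by PCR.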

Haemophilus influenzae [2] = experiment: Antimicrobial activity against Beta-lactamase-negative, ampicillin-resistant Haemophilus influenzae with Asp350Asn, Ser357Asp, Met377Ile, Ser385Thr, Leu389Phe, substitutions in penicillin-binding protein 3 by broth microdilution method; method in brief: as §1
Haemophilus influenzae [3] = experiment: Antimicrobial activity against beta-lactamase-negative, ampicillin-sensitive Haemophilus influenzae by broth microdilution method; method in brief: as §1
Haemophilus influenzae [4] = experiment: Antimicrobial activity against Beta-lactamase-positive, ampicillin-cluvulanate-resistant Haemophilus influenzae with Asp350Asn, Met377Ile, Asn526Lys substitutions in penicillin-binding protein 3 by broth microdilution method; method in brief: as §1
Haemophilus influenzae [5] = experiment: Antimicrobial activity against Beta-lactamase-negative, ampicillin-resistant Haemophilus influenzae with Asp350Asn, Ser357Asp, Ser385Thr, Leu389Phe, Ala502Thr, Asn526Lys substitutions in penicillin-binding protein 3 by broth microdilution method; method in brief: as §1
Haemophilus influenzae [6] = experiment: Antimicrobial activity against Beta-lactamase-positive, ampicillin-cluvulanate-resistant Haemophilus influenzae with Asp350Asn, Met377Ile, Ser385Thr, Asn526Lys substitutions in penicillin-binding protein 3 by broth microdilution method; method in brief: as §1
Haemophilus influenzae [7] = experiment: Antimicrobial activity against Beta-lactamase-negative, ampicillin-resistant Haemophilus influenzae by broth microdilution method; method in brief: as §1
Haemophilus influenzae [8] = experiment: Antimicrobial activity against Beta-lactamase-positive, ampicillin-cluvulanate-resistant Haemophilus influenzae with Asp350Asn, Ser357Asp, Ala437Ser, Ala502Thr, Asn526Lys substitutions in penicillin-binding protein 3 by broth microdilution method; method in brief: as §1
Haemophilus influenzae [9] = experiment: Antimicrobial activity against Beta-lactamase-negative, ampicillin-resistant Haemophilus influenzae with Asp350Asn, Met377Ile, Gly490Glu, Ala502Val, Asn526Lys substitutions in penicillin-binding protein 3 by broth microdilution method; method in brief: as §1
Haemophilus influenzae [10] = experiment: Antimicrobial activity against Beta-lactamase-negative, ampicillin-resistant Haemophilus influenzae with Ala502Val, Asn526Lys substitutions in penicillin-binding protein 3 by broth microdilution method; method in brief: as §1
Haemophilus influenzae [11] = experiment: Antimicrobial activity against Beta-lactamase-positive, ampicillin-cluvulanate-resistant Haemophilus influenzae with Asp350Asn, Ser357Asp, Met377Ile, Ser385Thr, Arg517His substitutions in penicillin-binding protein 3 by broth microdilution method; method in brief: as §1
Haemophilus influenzae [12] = experiment: Antimicrobial activity against Beta-lactamase-positive, ampicillin-cluvulanate-resistant Haemophilus influenzae with Asp350Asn, Ala437Ser substitutions in penicillin-binding protein 3 by broth microdilution method; method in brief: as §1
Haemophilus influenzae [13] = experiment: Antimicrobial activity against Beta-lactamase-positive, ampicillin-cluvulanate-resistant Haemophilus influenzae with Ala368Thr, Ala502Thr, Asn526Lys substitutions in penicillin-binding protein 3 by broth microdilution method; method in brief: as §1
Haemophilus influenzae [14] = experiment: Antimicrobial activity against Beta-lactamase-negative, ampicillin-resistant Haemophilus influenzae with Ile449Val, Asn526Lys substitutions in penicillin-binding protein 3 by broth microdilution method; method in brief: as §1
Haemophilus influenzae [15] = experiment: Antimicrobial activity against Beta-lactamase-positive, ampicillin-cluvulanate-resistant Haemophilus influenzae with Ala502Val, Asn526Lys substitutions in penicillin-binding protein 3 by broth microdilution method; method in brief: as §1
Haemophilus influenzae [16] = experiment: Antimicrobial activity against Beta-lactamase-positive, ampicillin-cluvulanate-resistant Haemophilus influenzae by broth microdilution method; method in brief: as §1
Haemophilus influenzae [17] = experiment: Antimicrobial activity against Beta-lactamase-negative, ampicillin-resistant Haemophilus influenzae with Ile449Val, Ala502Thr, Asn526Lys substitutions in penicillin-binding protein 3 by broth microdilution method; method in brief: as §1
Haemophilus influenzae [18] = experiment: Antimicrobial activity against Beta-lactamase-negative, ampicillin-resistant Haemophilus influenzae with penicillin-binding protein 3 by broth microdilution method; method in brief: as §1
Haemophilus influenzae [19] = experiment: Antimicrobial activity against Beta-lactamase-positive, ampicillin-cluvulanate-resistant Haemophilus influenzae with Asp350Asn, Met377Ile, Ala502Val, Asn526Lys substitutions in penicillin-binding protein 3 by broth microdilution method; method in brief: as §1
Haemophilus influenzae [20] = experiment: Antimicrobial activity against Beta-lactamase-negative, ampicillin-resistant Haemophilus influenzae with Asp350Asn, Ser357Asp, Met377Ile, Ser385Thr, Arg517His substitutions in penicillin-binding protein 3 by broth microdilution method; method in brief: as §1
Haemophilus influenzae [21] = experiment: Antimicrobial activity against Beta-lactamase-positive, ampicillin-resistant Haemophilus influenzae by broth microdilution method; method in brief: as §1
Haemophilus influenzae [22] = experiment: Antimicrobial activity against Beta-lactamase-negative, ampicillin-resistant Haemophilus influenzae with Asp350Asn, Ser357Asp, Met377Ile, Ser385Thr, Ala502Thr, Asn526Lys substitutions in penicillin-binding protein 3 by broth microdilution method; method in brief: as §1
Haemophilus influenzae [23] = experiment: Antimicrobial activity against Haemophilus influenzae isolate by broth microdilution method; method in brief: as §1
Haemophilus influenzae [24] = experiment: Antimicrobial activity against Beta-lactamase-positive, ampicillin-cluvulanate-resistant Haemophilus influenzae with Ile449Val, Asn526Lys substitutions in penicillin-binding protein 3 by broth microdilution method; method in brief: as §1
Haemophilus influenzae [25] = experiment: Antimicrobial activity against Beta-lactamase-negative, ampicillin-resistant Haemophilus influenzae with Asp350Asn, Met377Ile, Ala502Val, Asn526Lys substitutions in penicillin-binding protein 3 by broth microdilution method; method in brief: as §1
Haemophilus influenzae [26] = experiment: Antimicrobial activity against Beta-lactamase-positive, ampicillin-cluvulanate-resistant Haemophilus influenzae with Asp350Asn, Met377Ile, Gly490Glu, Ala502Val, Asn526Lys substitutions in penicillin-binding protein 3 by broth microdilution method; method in brief: as §1
Haemophilus influenzae [27] = experiment: Antimicrobial activity against Beta-lactamase-negative, ampicillin-resistant Haemophilus influenzae with Asp350Asn, Met377Ile, Gly490Glu, Asn526Lys substitutions in penicillin-binding protein 3 by broth microdilution method; method in brief: as §1
Haemophilus influenzae [28] = experiment: Antimicrobial activity against Beta-lactamase-negative, ampicillin-resistant Haemophilus influenzae with Ser311Pro, Ala502Thr, Asn526Lys substitutions in penicillin-binding protein 3 by broth microdilution method; method in brief: as §1
Haemophilus influenzae [29] = experiment: Antimicrobial activity against Beta-lactamase-negative, ampicillin-resistant Haemophilus influenzae with Gly490Glu, Asn526Lys substitutions in penicillin-binding protein 3 by broth microdilution method; method in brief: as §1
Haemophilus influenzae [30] = experiment: Antimicrobial activity against Beta-lactamase-positive, ampicillin-cluvulanate-resistant Haemophilus influenzae with Asp350Asn, Ala502Thr, Asn526Lys substitutions in penicillin-binding protein 3 by broth microdilution method; method in brief: as §1
[31] = Haemophilus influenzae, read-out: MIC

Compound	MIC (Haemophilus influenzae [1]) [µg/mL]	MIC (Haemophilus influenzae [2]) [µg/mL]	MIC50 (Haemophilus influenzae [3]) [µg/mL]	MIC90 (Haemophilus influenzae [3]) [µg/mL]	MIC (Haemophilus influenzae [4]) [µg/mL]	MIC (Haemophilus influenzae [5]) [µg/mL]	MIC (Haemophilus influenzae [6]) [µg/mL]	MIC50 (Haemophilus influenzae [7]) [µg/mL]	MIC90 (Haemophilus influenzae [7]) [µg/mL]	MIC (Haemophilus influenzae [8]) [µg/mL]	MIC (Haemophilus influenzae [9]) [µg/mL]	MIC (Haemophilus influenzae [10]) [µg/mL]	MIC (Haemophilus influenzae [11]) [µg/mL]	MIC (Haemophilus influenzae [12]) [µg/mL]	MIC (Haemophilus influenzae [13]) [µg/mL]	MIC (Haemophilus influenzae [14]; [31]) [µg/mL]	MIC (Haemophilus influenzae [15]) [µg/mL]	MIC50 (Haemophilus influenzae [16]) [µg/mL]	MIC90 (Haemophilus influenzae [16]) [µg/mL]	MIC (Haemophilus influenzae [17]) [µg/mL]	also measured
CO/N=C(\C(=O)N[C@@H]1C(=O)N2C(C(=O)O)=C(COC(N)=O)CS[C@H]12)c1ccco1 [CEFUROXIME]	9.3 (≈ 21.9 µM)	13.3 (≈ 31.3 µM)	2 (≈ 4.71 µM)	8 (≈ 18.9 µM)	2 (≈ 4.71 µM)	11.4 (≈ 26.9 µM)	2 (≈ 4.71 µM)	8 (≈ 18.9 µM)	16 (≈ 37.7 µM)	6.5 (≈ 15.3 µM)	6 (≈ 14.1 µM)	6 (≈ 14.1 µM)	32 (≈ 75.4 µM)	4 (≈ 9.43 µM)	6.5 (≈ 15.3 µM)	8 (≈ 18.9 µM)	11.4 (≈ 26.9 µM)	8 (≈ 18.9 µM)	32 (≈ 75.4 µM)	11.4 (≈ 26.9 µM)	MIC (Haemophilus influenzae [18]): 2 µg/mL (≈ 4.71 µM); MIC (Haemophilus influenzae [19]): 11.4 µg/mL (≈ 26.9 µM); MIC (Haemophilus influenzae [20]): 13.3 µg/mL (≈ 31.3 µM); MIC50 (Haemophilus influenzae [21]): 2 µg/mL (≈ 4.71 µM); MIC90 (Haemophilus influenzae [21]): 8 µg/mL (≈ 18.9 µM); MIC (Haemophilus influenzae [22]): 11.4 µg/mL (≈ 26.9 µM); MIC50 (Haemophilus influenzae [23]): 2 µg/mL (≈ 4.71 µM); MIC90 (Haemophilus influenzae [23]): 8 µg/mL (≈ 18.9 µM); MIC (Haemophilus influenzae [24]): 4 µg/mL (≈ 9.43 µM); MIC (Haemophilus influenzae [25]): 6 µg/mL (≈ 14.1 µM); MIC (Haemophilus influenzae [26]): 11.4 µg/mL (≈ 26.9 µM); MIC (Haemophilus influenzae [27]): 9.3 µg/mL (≈ 21.9 µM); MIC (Haemophilus influenzae [28]): 11.4 µg/mL (≈ 26.9 µM); MIC (Haemophilus influenzae [29]): 9.3 µg/mL (≈ 21.9 µM); MIC (Haemophilus influenzae [30]): 6.5 µg/mL (≈ 15.3 µM)
CC1(C)S[C@@H]2[C@H](NC(=O)[C@H](N)c3ccccc3)C(=O)N2[C@H]1C(=O)O [AMPICILLIN]	4 (≈ 11.4 µM)	5.3 (≈ 15.2 µM)	1 (≈ 2.86 µM)	1 (≈ 2.86 µM)	288 (≈ 824 µM)	2.8 (≈ 8.01 µM)	288 (≈ 824 µM)	2 (≈ 5.72 µM)	8 (≈ 22.9 µM)	208 (≈ 595 µM)	2.2 (≈ 6.3 µM)	2.2 (≈ 6.3 µM)	192 (≈ 549 µM)	512 (≈ 1470 µM)	208 (≈ 595 µM)	2.7 (≈ 7.73 µM)	230 (≈ 658 µM)	256 (≈ 733 µM)	> 512	2.8 (≈ 8.01 µM)	MIC (Haemophilus influenzae [14]): 2.7 µg/mL (≈ 7.73 µM); MIC (Haemophilus influenzae [18]): 2 µg/mL (≈ 5.72 µM); MIC (Haemophilus influenzae [19]): 230 µg/mL (≈ 658 µM); MIC (Haemophilus influenzae [20]): 2 µg/mL (≈ 5.72 µM); MIC50 (Haemophilus influenzae [21]): 128 µg/mL (≈ 366 µM); MIC90 (Haemophilus influenzae [21]): 256 µg/mL (≈ 733 µM); MIC (Haemophilus influenzae [22]): 2.8 µg/mL (≈ 8.01 µM); MIC50 (Haemophilus influenzae [23]): 16 µg/mL (≈ 45.8 µM); MIC90 (Haemophilus influenzae [23]): 256 µg/mL (≈ 733 µM); MIC (Haemophilus influenzae [24]): 512 µg/mL (≈ 1470 µM); MIC (Haemophilus influenzae [25]): 2.2 µg/mL (≈ 6.3 µM); MIC (Haemophilus influenzae [26]): 230 µg/mL (≈ 658 µM); MIC (Haemophilus influenzae [27]): 4 µg/mL (≈ 11.4 µM); MIC (Haemophilus influenzae [28]): 2.8 µg/mL (≈ 8.01 µM); MIC (Haemophilus influenzae [29]): 4 µg/mL (≈ 11.4 µM); MIC (Haemophilus influenzae [30]): 208 µg/mL (≈ 595 µM)
